INS-1E ATP HTS: preserves ATP levels in cytokine-treated INS-1E cells | INS-1E cytokine-induced death, ATP luminescence, 48 h; normalised: neutral wells 0, positive control 100 | protection from cytokine-induced ATP loss, % at 10 µM | 20,000 tested, 0.1% active;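 active means mean replicate protection from cytokine-induced ATP loss at least 50% and at least 75% of replicates each reaching 50%; inconclusive means meets only one of the two criteria, mean or replicate share; inactive means fails both the mean and replicate share criteria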
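Assay system – rat INS-1E insulinoma cell line · Quantity – 8000 cells per well · Buffer or medium – RPMI without phenol red, 5% FBS · Schedule – 48 h co-treatment, 10 min post-lysis read · Technique – luminescent ATP assay (CellTiter-Glo)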
A1 apoptosis 2: A1 inhibition read as caspase activation; MEF A1-2A-BIM cells, caspase-Glo luminescence, 3 h; percent of clofoctol response, DMSO zero; AID 2465; caspase activation, % (no concentration beside the values); 24,000 tested, under 10 active; in the data active means caspase activation above about 5.9%; inconclusive means no clear call, values can overlap the other calls; inactive means below about 2.2%
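Material: A1-2A-BIM-expressing MEF cells. Buffer or medium: RPMI-1640 plus 10% FBS. Incubation: cells settled overnight, compound exposure 3 h at 37 °C, 5% CO2. Signal: Caspase-Glo 3/7 luminescence, 1 h at room temperature.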
T cruzi HTS: blocks T. cruzi growth inside host cells | intracellular Trypanosoma cruzi in host cells, plate reader | activity score (inhibition), % at 5.01 µM | 22,000 tested, 4.9% active | AID 651903; in the data active means activity score above about 55%; inconclusive means no clear call, values can overlap the other calls;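 further: parasites and compound incubated about four days before reading; 0% = median of neutral control wells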
Starred values were filed as active, the others as inactive; ? = inconclusive; / = no result given. The entries come from a sample that favours hits as a whole.

SMILES	INS-1E ATP HTS	A1 apoptosis 2	T cruzi HTS
COc1ccc(NC(=O)Nc2ccc3c(c2)CC(=O)N([C@H](C)CO)C[C@H](C)[C@@H](CN(C)Cc2ccc(C(F)(F)F)cc2)O3)cc1	/	1	/
Cc1ccc(/C=N/NC(=O)CCCCCC(=O)NO)o1	108*	/	7
C[C@H](CO)N1C[C@H](C)[C@H](CN(C)C)Oc2ncc(-c3ccccc3)cc2C1=O	/	-1	63*
C[C@H]1CN([C@@H](C)CO)C(=O)c2cccc(NC(=O)Nc3ccc4c(c3)OCO4)c2O[C@H]1CN(C)Cc1ccc(C(=O)Nc2ccccc2N)cc1	-13	/	66*
C[C@H]1CN([C@@H](C)CO)C(=O)c2cc(NS(=O)(=O)c3cccs3)ccc2O[C@H]1CN(C)Cc1ccc(C(=O)Nc2ccccc2N)cc1	-8	/	35
C[C@H](CO)N1C[C@H](C)[C@H](CN(C)Cc2ccccc2)Oc2ncc(-c3cccc(C(F)(F)F)c3)cc2C1=O	/	0	?
COc1cc(Br)c(/C=N/NC(=O)c2ccccc2O)cc1OC	-41	0	-13
C[C@@H]1CN([C@@H](C)CO)C(=O)c2cc(NS(=O)(=O)c3ccc(Cl)cc3)ccc2O[C@@H](C)CCCCO[C@@H]1CN(C)C(=O)Nc1cccc2ccccc12	/	0	/
Cc1noc(C)c1S(=O)(=O)Nc1ccc2c(c1)CC(=O)N([C@H](C)CO)C[C@@H](C)[C@H](CN(C)Cc1ccc(Cl)c(Cl)c1)O2	-20	0	63*
C[C@H](CO)N1C[C@H](C)[C@H](CN(C)Cc2ccccc2)Oc2ccc(NC(=O)Nc3ccc(C(F)(F)F)cc3)cc2C1=O	/	/	32*
O=C(N/N=C/c1cc(Br)c(O)c(Br)c1)c1ccccn1	7	/	-13
COc1ccc(S(=O)(=O)N(C)C[C@@H]2Oc3ncc(/C=C/c4ccccc4)cc3C(=O)N([C@H](C)CO)C[C@@H]2C)cc1	/	0	49
C[C@H](CO)N1C[C@H](C)[C@@H](CN(C)CC2CCCCC2)Oc2ccc(NC(=O)C3CC3)cc2C1=O	7	/	1
COc1ccc(NC(=O)Nc2cccc3c2O[C@@H](CN(C)S(=O)(=O)c2ccc(OC)cc2)[C@H](C)CN([C@H](C)CO)C3=O)cc1	-7	1	17
Cc1noc(C)c1NC(=O)N(C)C[C@H]1Oc2ccc(NC(=O)CCCN(C)C)cc2C(=O)N([C@@H](C)CO)C[C@H]1C	5	0	-19
C[C@H](CO)N1C[C@H](C)[C@H](CN(C)S(=O)(=O)c2ccc(F)cc2)Oc2ncc(C#Cc3ccc(C(F)(F)F)cc3)cc2C1=O	/	-1	85*
Cc1noc(C)c1S(=O)(=O)N(C)C[C@@H]1Oc2ccc(NC(=O)C3CCCCC3)cc2CC(=O)N([C@H](C)CO)C[C@H]1C	12	-2	3
O=C(CCCCCC(=O)N/N=C/c1ccc(OCCO)cc1)NO	/	1	/
C[C@H](CO)N1C[C@H](C)[C@@H](CN(C)Cc2ccc(Cl)c(Cl)c2)Oc2ccc(NS(=O)(=O)c3ccc(Cl)cc3)cc2C1=O	-6	/	64*
C[C@@H]1CN([C@H](C)CO)C(=O)Cc2cc(NC(=O)NC3CCCCC3)ccc2O[C@H]1CN(C)Cc1ccc(-c2ccccc2)cc1	-27	/	75*
COc1ccc(S(=O)(=O)N(C)C[C@@H]2Oc3c(NC(=O)Nc4cccc5ccccc45)cccc3C(=O)N([C@H](C)CO)C[C@@H]2C)cc1	11	0	-5
C[C@@H]1CN([C@H](C)CO)C(=O)c2cccc(NC(=O)c3nc4ccccc4s3)c2O[C@H]1CN(C)Cc1ccc(Cl)c(Cl)c1	-60	/	51
C[C@@H]1CN([C@H](C)CO)C(=O)c2cccc(NC(=O)c3nc4ccccc4s3)c2O[C@H]1CN(C)Cc1ccc(C(F)(F)F)cc1	-60	/	62*
C[C@H](CO)N1C[C@H](C)[C@H](CN(C)Cc2ccc(-c3ccccc3)cc2)Oc2ccc(NS(=O)(=O)c3ccc(Cl)cc3)cc2C1=O	-3	-2	56*
C[C@@H]1CN([C@H](C)CO)C(=O)Cc2cc(NC(=O)Cc3cn(C)c4ccccc34)ccc2O[C@H]1CN(C)Cc1ccc(Cl)c(Cl)c1	-17	/	63*
SMILES	INS-1E ATP HTS	A1 apoptosis 2	T cruzi HTS
C[C@H](CO)N1C[C@H](C)[C@@H](CN(C)Cc2ccc(C(=O)Nc3ccccc3N)cc2)Oc2c(NS(=O)(=O)c3ccccc3)cccc2C1=O	-4	0	51
C[C@H](CO)N1C[C@H](C)[C@H](CN(C)C(=O)Nc2ccccc2)Oc2ccc(NS(=O)(=O)c3cn(C)cn3)cc2CC1=O	-1	1	-51
C[C@@H]1CN([C@H](C)CO)C(=O)c2cccc(NS(=O)(=O)c3ccc(F)cc3)c2O[C@@H]1CN(C)C(=O)NC1CCCCC1	9	0	16
C[C@@H]1CN([C@@H](C)CO)C(=O)Cc2cc(NC(=O)Nc3ccc(F)cc3)ccc2O[C@H]1CN(C)Cc1ccc(C(=O)Nc2ccccc2N)cc1	/	-1	/
C[C@H]1CN([C@@H](C)CO)C(=O)Cc2cc(NC(=O)CCC(F)(F)F)ccc2O[C@H]1CN(C)Cc1ccncc1	1	/	-7
COc1ccc(CN(C)C[C@H]2Oc3ccc(NC(=O)Nc4ccc(C(F)(F)F)cc4)cc3CC(=O)N([C@@H](C)CO)C[C@H]2C)cc1	-26	1	68*
C[C@@H]1CN([C@H](C)CO)C(=O)c2cccc(NC(=O)c3cnccn3)c2O[C@H]1CN(C)Cc1ccc(Cl)c(Cl)c1	-11	/	28
COc1ccc(S(=O)(=O)Nc2ccc3c(c2)CC(=O)N([C@H](C)CO)C[C@@H](C)[C@@H](CN(C)S(=O)(=O)c2ccc(C)cc2)O3)cc1	8	-1	61*
C[C@H]1CN([C@@H](C)CO)C(=O)c2cccc(NC(=O)c3ccncc3)c2O[C@H]1CN(C)CC1CC1	9	0	-17
C[C@@H]1CCCCO[C@H](CN(C)C(=O)Nc2ccc(C(F)(F)F)cc2)[C@H](C)CN([C@@H](C)CO)C(=O)c2cc(NC(=O)Nc3ccccc3)ccc2O1	/	0	/
Cc1ccsc1/C=N/NC(=O)CCCCCCC(=O)NO	/	0	/
C[C@@H]1CCCCO[C@H](CN(C)C)[C@H](C)CN([C@H](C)CO)C(=O)c2cc(NC(=O)CCC(F)(F)F)ccc2O1	/	0	/
Cc1noc(C)c1NC(=O)N(C)C[C@H]1Oc2ccc(NC(=O)NC(C)C)cc2CC(=O)N([C@@H](C)CO)C[C@H]1C	4	0	-5

Source: PubChem BioAssay
